# From ChEMBL document CHEMBL1629436, “Synthesis and biological evaluation of new camptothecin derivatives obtained by modification of position 20” (Bioorg Med Chem, 2010)
# pIC50: −log10 of the molar value. The source made the active and inactive calls. The calls are words filed in the database; no cut-off is given here.
# What was measured:
# Mus musculus [1] = organism: Mus musculus; test: Cytotoxicity against mouse betaD5 cells after 24 to 96 hrs by MTS assay; type: functional, cell-based
# How it was run: (§1)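 Mouse transgenic lines plated at 10^3 cells/well and left 24 h to attach. Drugs diluted in medium were added for 24 or 96 h. CellTiter 96 AQueous One (MTS) reagent was then added for 1 h at 37 °C, with absorbance read at 490 nm. Each condition was run in quintuplicate, and cytotoxicity was expressed as percent of controls.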
# yA7 [2] = test: Cytotoxicity against mouse yA7 cells after 24 to 96 hrs by MTS assay; type: functional, cell-based; how it was run: as §1
# Nucleic Acid = test: Binding affinity to salmon testes DNA by linear flow dichroism analysis; type: nucleic-acid assay; conditions: Salmonidae
# How it was run: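 Salmon testes DNA (1.9 × 10^-3 M) in ETN buffer (10 mM Tris, 10 mM NaCl, 1 mM EDTA, pH 7). Linear dichroism spectra were recorded at 25 °C over a range of [drug]/[DNA] ratios on a spectropolarimeter converted for LD.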
# Craf/Cmyc [3] = test: Cytotoxicity against mouse Craf/Cmyc cells after 24 to 96 hrs by MTS assay; type: functional, cell-based; how it was run: as §1
# Mus musculus [4] = organism: Mus musculus; test: Cytotoxicity against mouse betaD10 cells after 24 to 96 hrs by MTS assay; type: functional, cell-based; how it was run: as §1
# A2C12 [5] = test: Cytotoxicity against mouse A2C12 cells after 24 to 96 hrs by MTS assay; type: functional, cell-based; how it was run: as §1
# [6] = molecular target: DNA topoisomerase 2-alpha (Homo sapiens) (UniProt P11388); test: Inhibition of human recombinant topoisomerase 2alpha-mediated relaxation of supercoiled pBR322 at up to 100 uM after 60 mins using ethidium bromide staining by agarose gel electrophoresis
# DNA topoisomerase 2-alpha (Homo sapiens), sequence (P11388 whole entry): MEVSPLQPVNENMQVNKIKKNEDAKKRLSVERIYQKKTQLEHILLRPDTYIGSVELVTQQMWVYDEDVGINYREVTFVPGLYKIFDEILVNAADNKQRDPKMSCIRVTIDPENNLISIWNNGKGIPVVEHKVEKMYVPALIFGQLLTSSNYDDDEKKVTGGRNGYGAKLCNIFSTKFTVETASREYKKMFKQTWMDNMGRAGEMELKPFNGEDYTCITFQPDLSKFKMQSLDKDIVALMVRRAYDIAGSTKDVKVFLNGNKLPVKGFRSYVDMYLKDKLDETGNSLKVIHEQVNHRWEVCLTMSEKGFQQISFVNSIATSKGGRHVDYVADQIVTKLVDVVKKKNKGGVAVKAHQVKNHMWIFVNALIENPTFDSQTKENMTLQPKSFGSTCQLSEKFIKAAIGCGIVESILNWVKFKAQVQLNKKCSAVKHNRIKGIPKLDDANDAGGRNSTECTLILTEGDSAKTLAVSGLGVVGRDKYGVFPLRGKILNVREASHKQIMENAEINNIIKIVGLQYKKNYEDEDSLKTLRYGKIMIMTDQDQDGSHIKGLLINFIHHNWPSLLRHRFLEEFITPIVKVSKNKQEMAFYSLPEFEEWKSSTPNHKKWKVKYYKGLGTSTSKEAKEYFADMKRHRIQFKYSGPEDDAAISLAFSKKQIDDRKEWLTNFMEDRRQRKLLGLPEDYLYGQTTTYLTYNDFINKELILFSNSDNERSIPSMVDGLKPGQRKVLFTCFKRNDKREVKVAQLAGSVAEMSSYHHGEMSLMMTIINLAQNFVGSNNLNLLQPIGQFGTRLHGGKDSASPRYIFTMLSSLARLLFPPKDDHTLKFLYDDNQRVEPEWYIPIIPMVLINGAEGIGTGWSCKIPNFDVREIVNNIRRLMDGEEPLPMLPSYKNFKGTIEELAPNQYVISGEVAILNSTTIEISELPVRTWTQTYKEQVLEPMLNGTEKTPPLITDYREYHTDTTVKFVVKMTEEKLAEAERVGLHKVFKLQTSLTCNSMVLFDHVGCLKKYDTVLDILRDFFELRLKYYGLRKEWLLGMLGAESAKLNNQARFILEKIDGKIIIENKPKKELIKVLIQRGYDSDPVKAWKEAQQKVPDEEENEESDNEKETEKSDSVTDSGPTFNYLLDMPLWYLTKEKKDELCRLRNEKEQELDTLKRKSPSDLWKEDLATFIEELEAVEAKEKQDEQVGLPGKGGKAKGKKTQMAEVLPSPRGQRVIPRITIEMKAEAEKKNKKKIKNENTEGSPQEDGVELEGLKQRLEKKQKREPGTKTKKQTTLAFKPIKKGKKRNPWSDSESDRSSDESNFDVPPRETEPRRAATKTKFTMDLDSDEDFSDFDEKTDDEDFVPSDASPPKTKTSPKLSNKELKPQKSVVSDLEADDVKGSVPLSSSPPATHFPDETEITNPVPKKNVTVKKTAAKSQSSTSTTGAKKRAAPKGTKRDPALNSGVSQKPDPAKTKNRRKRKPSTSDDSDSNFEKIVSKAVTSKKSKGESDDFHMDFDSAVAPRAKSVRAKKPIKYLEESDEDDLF
# How it was run: (§2)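 Supercoiled pBR322 (0.25 µg) with 1 U human recombinant topoisomerase IIα and test compound, 60 min at 37 °C in 20 µl reaction buffer. Stopped with SDS/bromophenol blue/glycerol plus 50 µg/mL proteinase K, 30 min at 37 °C. Separated on 1% agarose at room temperature, ethidium bromide stained (1 µg/mL, TAE), UV-visualized.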
# yB8 [7] = test: Cytotoxicity against mouse yB8 cells after 24 to 96 hrs by MTS assay; type: functional, cell-based; how it was run: as §1
# yA3 [8] = test: Cytotoxicity against mouse yA3 cells after 24 to 96 hrs by MTS assay; type: functional, cell-based; how it was run: as §1
# HUVEC [9] = test: Antiangiogenic activity in HUVEC cocultured with human PaSMC assessed as inhibition of capillary-like network formation up to 200 nM after 72 hrs; type: functional, cell-based
# How it was run: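 Primary HUVEC (passage 5, retrovirally labelled with RFP) and pulmonary artery vSMC (passage 5) co-seeded at 5×10^4 PaSMC plus 10×10^3 HUVEC per well in EGM-2, briefly spun at 200 g, attached 3 h. Compounds were then added at final 2–200 nM, two replicates per concentration. Networks formed over 72 h at 37 °C, 5% CO2, followed by automated imaging and image analysis of tube formation.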
# HeLa = test: Cytotoxicity against human HeLa cells after 72 hrs by trypan blue assay; type: functional, cell-based
# How it was run: (§3)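 A-431, HeLa and HL-60 cells at 4×10^4 per well, incubated 24 h. HeLa and A-431 then received fresh medium. Graded compound concentrations were added for a further 72 h at 37 °C, 5% CO2. Viability was counted by Trypan blue exclusion. IC50 is the concentration giving 50% reduction in cell number versus control: ≥3 independent experiments, triplicate samples, mean ± SD.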
# A2B1 [10] = test: Cytotoxicity against mouse A2B1 cells after 24 to 96 hrs by MTS assay; type: functional, cell-based; how it was run: as §1
# A-431 = test: Cytotoxicity against human A431 cells after 72 hrs by trypan blue assay; type: functional, cell-based; conditions: A-431, 72 h; how it was run: as §3
# B3 [11] = test: Cytotoxicity against mouse B3 cells after 24 to 96 hrs by MTS assay; type: functional, cell-based; how it was run: as §1
# Bos taurus = organism: Bos taurus; test: Inhibition of calf thymus topoisomerase 1-mediated relaxation of supercoiled pBR322 at 100 uM after 60 mins using ethidium bromide staining by agarose gel electrophoresis
# How it was run: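 Supercoiled pBR322 (0.25 µg) with 2 U calf thymus topoisomerase I and test compound, 60 min at 37 °C in 20 µl reaction buffer. Stopped with SDS/bromophenol blue/glycerol plus 50 µg/mL proteinase K, 30 min at 37 °C. Run on 1% agarose at room temperature, stained with ethidium bromide 1 µg/mL in TAE, imaged under UV.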
# yD12 [12] = test: Cytotoxicity against mouse yD12 cells after 24 to 96 hrs by MTS assay; type: functional, cell-based; how it was run: as §1
# HL-60 = test: Cytotoxicity against human HL60 cells after 72 hrs by trypan blue assay; type: functional, cell-based; conditions: HL-60, 72 h; how it was run: as §3
# HUVEC [13] = test: Antiangiogenic activity in HUVEC cocultured with human PaSMC assessed as inhibition of capillary-like network formation at 25 nM after 72 hrs; type: functional, cell-based
# How it was run: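 RFP-expressing HUVEC (early passage, passage 5) co-seeded with pulmonary artery vSMC (5×10^4 PaSMC plus 10×10^3 HUVEC per well) in EGM-2, briefly spun at 200 g and allowed to attach for 3 h. Compounds were added at final 2–200 nM, two replicates per concentration, at 37 °C, 5% CO₂. Network was imaged at 72 h with automated imaging, and tube length was quantified by image analysis.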
# A2C12 [14] = test: Induction apoptosis in mouse A2C12 cells assessed as ROS production at 10 uM/L using DCFH-DA by flow cytometry relative to control; type: functional, cell-based
# How it was run: (§4)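 Transgenic mouse cells exposed to compound at 10 µmol/L. ROS generation was measured by flow cytometry using the probe DCFH-DA.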
# Mus musculus [15] = organism: Mus musculus; test: Induction apoptosis in mouse betaD10 cells assessed as ROS production at 10 uM/L using DCFH-DA by flow cytometry relative to control; type: functional, cell-based; how it was run: as §4
# yA7 [16] = test: Induction apoptosis in mouse yA7 cells assessed as ROS production at 10 uM/L using DCFH-DA by flow cytometry relative to control; type: functional, cell-based; how it was run: as §4
# Craf/Cmyc [17] = test: Induction apoptosis in mouse Craf/Cmyc cells assessed as relative caspase activity at 10 uM/L after 2 hrs by rhodamine 110 fluorescence assay; type: functional
# How it was run: (§5)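 Cells were pretreated with compound (10 µmol/L) for 2 h. The cell-permeable caspase substrate (Asp)2-rhodamine 110 (10 µmol/L) was then added for 2 h more. Caspase cleavage releases fluorescent rhodamine 110, and the read-out was mean fluorescence.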
# yD1 [18] = test: Induction apoptosis in mouse yD1 cells assessed as ROS production at 10 uM/L using DCFH-DA by flow cytometry relative to control; type: functional, cell-based; how it was run: as §4
# yB8 [19] = test: Induction apoptosis in mouse yB8 cells assessed as ROS production at 10 uM/L using DCFH-DA by flow cytometry relative to control; type: functional, cell-based; how it was run: as §4
# B3 [20] = test: Induction apoptosis in mouse B3 cells assessed as ROS production at 10 uM/L using DCFH-DA by flow cytometry relative to control; type: functional, cell-based; how it was run: as §4
# yA7 [21] = test: Induction apoptosis in mouse yA7 cells assessed as relative caspase activity at 10 uM/L after 2 hrs by rhodamine 110 fluorescence assay; type: functional, cell-based; how it was run: as §5
# yA3 [22] = test: Induction apoptosis in mouse yA3 cells assessed as relative caspase activity at 10 uM/L after 2 hrs by rhodamine 110 fluorescence assay; type: functional, cell-based; how it was run: as §5
# yB8 [23] = test: Induction apoptosis in mouse yB8 cells assessed as relative caspase activity at 10 uM/L after 2 hrs by rhodamine 110 fluorescence assay; type: functional, cell-based; how it was run: as §5
# yD12 [24] = test: Induction apoptosis in mouse yD12 cells assessed as relative caspase activity at 10 uM/L after 2 hrs by rhodamine 110 fluorescence assay; type: functional, cell-based; how it was run: as §5
# A2B1 [25] = test: Induction apoptosis in mouse A2B1 cells assessed as relative caspase activity at 10 uM/L after 2 hrs by rhodamine 110 fluorescence assay; type: functional, cell-based; how it was run: as §5
# A2C12 [26] = test: Induction apoptosis in mouse A2C12 cells assessed as relative caspase activity at 10 uM/L after 2 hrs by rhodamine 110 fluorescence assay; type: functional, cell-based; how it was run: as §5
# yD12 [27] = test: Induction apoptosis in mouse yD12 cells assessed as ROS production at 10 uM/L using DCFH-DA by flow cytometry relative to control; type: functional, cell-based; how it was run: as §4
# yA3 [28] = test: Induction apoptosis in mouse yA3 cells assessed as ROS production at 10 uM/L using DCFH-DA by flow cytometry relative to control; type: functional, cell-based; how it was run: as §4
# A2B1 [29] = test: Induction apoptosis in mouse A2B1 cells assessed as ROS production at 10 uM/L using DCFH-DA by flow cytometry relative to control; type: functional, cell-based; how it was run: as §4
# Craf/Cmyc [30] = test: Induction apoptosis in mouse Craf/Cmyc cells assessed as ROS production at 10 uM/L using DCFH-DA by flow cytometry relative to control; type: functional, cell-based; how it was run: as §4
# yD1 [31] = test: Induction apoptosis in mouse yD1 cells assessed as relative caspase activity at 10 uM/L after 2 hrs by rhodamine 110 fluorescence assay; type: functional, cell-based; how it was run: as §5
# Mus musculus [32] = organism: Mus musculus; test: Induction apoptosis in mouse betaD5 cells assessed as relative caspase activity at 10 uM/L after 2 hrs by rhodamine 110 fluorescence assay; type: functional, cell-based; how it was run: as §5
# [33] = molecular target: DNA topoisomerase 2-alpha (Homo sapiens) (UniProt P11388); test: Inhibition of human recombinant topoisomerase 2alpha-mediated relaxation of supercoiled pBR322 at 100 uM after 60 mins using ethidium bromide staining by agarose gel electrophoresis; how it was run: as §2
# [34] = molecular target: DNA topoisomerase 2-alpha (Homo sapiens) (UniProt P11388); test: Inhibition of human recombinant topoisomerase 2alpha-mediated relaxation of supercoiled pBR322 after 60 mins using ethidium bromide staining by agarose gel electrophoresis; how it was run: as §2
# Mus musculus [35] = organism: Mus musculus; test: Induction apoptosis in mouse betaD5 cells assessed as ROS production at 10 uM/L using DCFH-DA by flow cytometry relative to control; type: functional, cell-based; how it was run: as §4
# B3 [36] = test: Induction apoptosis in mouse B3 cells assessed as relative caspase activity at 10 uM/L after 2 hrs by rhodamine 110 fluorescence assay; type: functional, cell-based; how it was run: as §5
# Mus musculus [37] = organism: Mus musculus; test: Induction apoptosis in mouse betaD10 cells assessed as relative caspase activity at 10 uM/L after 2 hrs by rhodamine 110 fluorescence assay; type: functional, cell-based; how it was run: as §5
smiles,measurement,setting,value
CC[C@@]1(OC(=O)NCCN2C(=O)CCCSSCCCC2=O)C(=O)OCc2c1cc1n(c2=O)Cc2cc3ccccc3nc2-1,Activity,Mus musculus [1],Active
same,Activity,yA7 [2],Active
same,Activity,Nucleic Acid,inactive
same,Activity,Craf/Cmyc [3],Active
same,Activity,Mus musculus [4],Active
same,Activity,A2C12 [5],Active
same,Activity,[6],inactive
same,Activity,yB8 [7],Active
same,Activity,yA3 [8],Active
same,Activity,HUVEC [9],inactive
same,pIC50,HeLa,6.24
same,Activity,A2B1 [10],Active
same,pIC50,A-431,5.92
same,Activity,B3 [11],Active
same,Activity,Bos taurus,inactive
same,Activity,yD12 [12],Active
same,pIC50,HL-60,5.81
CC[C@@]1(O)C(=O)OCc2c1cc1n(c2=O)Cc2cc3ccccc3nc2-1 [CAMPTOTHECIN],inhibition,HUVEC [13],Active
same,pIC50,HeLa,8.05
same,pIC50,A-431,7.96
same,pIC50,HL-60,7.77
CC[C@@]1(OC(=O)NCCN2C(=O)CCSSCCC2=O)C(=O)OCc2c1cc1n(c2=O)Cc2cc3ccccc3nc2-1,Activity,A2C12 [14],inactive
same,Activity,Mus musculus [15],inactive
same,Activity,Mus musculus [1],Active
same,Activity,yA7 [2],Active
same,Activity,yA7 [16],inactive
same,Activity,Craf/Cmyc [17],inactive
same,Activity,Nucleic Acid,inactive
same,Activity,Craf/Cmyc [3],Active
same,Activity,yD1 [18],inactive
same,Activity,Mus musculus [4],Active
same,Activity,A2C12 [5],Active
same,Activity,yB8 [19],inactive
same,Activity,B3 [20],inactive
same,Activity,yA7 [21],inactive
same,Activity,yA3 [22],inactive
same,Activity,yB8 [23],inactive
same,Activity,yD12 [24],inactive
same,Activity,A2B1 [25],inactive
same,Activity,A2C12 [26],inactive
same,Activity,yD12 [27],inactive
same,Activity,yA3 [28],inactive
same,Activity,A2B1 [29],inactive
same,Activity,yB8 [7],Active
same,Activity,yA3 [8],Active
same,Activity,HUVEC [9],inactive
same,pIC50,HeLa,4.92
same,Activity,Craf/Cmyc [30],inactive
same,Activity,A2B1 [10],Active
same,pIC50,A-431,5.53
same,Activity,B3 [11],Active
same,Activity,yD1 [31],inactive
same,Activity,Mus musculus [32],inactive
same,Activity,Bos taurus,inactive
same,Activity,[33],Active
same,Activity,yD12 [12],Active
same,Activity,[34],Dose-dependent effect
same,Activity,Mus musculus [35],inactive
same,pIC50,HL-60,5.09
same,Activity,B3 [36],inactive
same,Activity,Mus musculus [37],inactive
